In ChEMBL document CHEMBL1130040, “Synthesis and structure-activity relationships of a new model of arylpiperazines. 2. Three-dimensional quantitative structure-activity relationships of hydantoin-phenylpiperazine derivatives with affinity for 5-HT1A and alpha 1 receptors. A comparison of CoMFA models” (J Med Chem, 1997):

Tests used:
[1] = molecular target: T1, 5-hydroxytryptamine receptor 1A (Rattus norvegicus, UniProt P19327); assay: Tested in vitro for binding affinity by measuring its ability to inhibit [3H]8-OH-DPAT binding at 5-hydroxytryptamine 1A receptor in rat cerebral cortex membranes.; assay type: cell membranes
T1 sequence (P19327 whole entry): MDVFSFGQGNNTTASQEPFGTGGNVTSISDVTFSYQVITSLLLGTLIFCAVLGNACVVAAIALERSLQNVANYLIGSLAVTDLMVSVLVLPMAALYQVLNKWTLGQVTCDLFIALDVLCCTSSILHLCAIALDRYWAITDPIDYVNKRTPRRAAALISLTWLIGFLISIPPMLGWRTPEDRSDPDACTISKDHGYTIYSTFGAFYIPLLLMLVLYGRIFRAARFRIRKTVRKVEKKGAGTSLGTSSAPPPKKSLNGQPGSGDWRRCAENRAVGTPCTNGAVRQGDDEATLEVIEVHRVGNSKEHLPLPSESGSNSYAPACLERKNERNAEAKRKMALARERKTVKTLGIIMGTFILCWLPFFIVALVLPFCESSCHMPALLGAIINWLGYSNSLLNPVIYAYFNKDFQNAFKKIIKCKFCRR
Method in brief: (§1)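 Rat cortex homogenized in ice-cold 50 mM Tris-HCl (pH 7.7), spun at 28000g, washed twice, preincubated 37 °C 10 min, resuspended in Tris/5 mM MgSO4/0.5 mM EDTA (pH 7.4). About 1 mg protein incubated 15 min at 37 °C with 0.6 nM [3H]-8-OH-DPAT and competitor, in buffer with 10 nM clonidine and 30 nM prazosin. Nonspecific binding: 10 μM 5-HT. Prescreen at 10^-6 M; curves run if displacement ≥55%.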

[2] = molecular target: T2, Adrenergic receptor alpha-1 (Rattus norvegicus, UniProt P15823+P23944+P43140); assay: Tested in vitro for binding affinity by measuring its ability to inhibit [3H]prazosin binding at alpha-1 adrenergic receptor in rat cerebral cortex membranes.; assay type: cell membranes
T2 sequence (P15823 whole entry): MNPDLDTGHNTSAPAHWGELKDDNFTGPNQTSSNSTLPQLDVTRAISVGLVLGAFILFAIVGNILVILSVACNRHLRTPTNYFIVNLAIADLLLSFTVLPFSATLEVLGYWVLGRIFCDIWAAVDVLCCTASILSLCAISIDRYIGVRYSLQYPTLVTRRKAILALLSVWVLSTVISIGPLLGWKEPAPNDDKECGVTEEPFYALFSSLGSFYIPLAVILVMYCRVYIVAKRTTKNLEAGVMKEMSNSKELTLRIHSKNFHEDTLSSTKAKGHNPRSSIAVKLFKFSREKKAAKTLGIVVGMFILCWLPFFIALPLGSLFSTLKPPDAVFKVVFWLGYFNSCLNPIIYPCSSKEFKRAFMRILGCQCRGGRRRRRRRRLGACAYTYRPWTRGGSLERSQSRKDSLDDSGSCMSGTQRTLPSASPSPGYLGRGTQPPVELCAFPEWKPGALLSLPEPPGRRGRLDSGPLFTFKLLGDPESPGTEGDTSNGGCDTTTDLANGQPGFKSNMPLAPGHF
T2 sequence (P23944 whole entry): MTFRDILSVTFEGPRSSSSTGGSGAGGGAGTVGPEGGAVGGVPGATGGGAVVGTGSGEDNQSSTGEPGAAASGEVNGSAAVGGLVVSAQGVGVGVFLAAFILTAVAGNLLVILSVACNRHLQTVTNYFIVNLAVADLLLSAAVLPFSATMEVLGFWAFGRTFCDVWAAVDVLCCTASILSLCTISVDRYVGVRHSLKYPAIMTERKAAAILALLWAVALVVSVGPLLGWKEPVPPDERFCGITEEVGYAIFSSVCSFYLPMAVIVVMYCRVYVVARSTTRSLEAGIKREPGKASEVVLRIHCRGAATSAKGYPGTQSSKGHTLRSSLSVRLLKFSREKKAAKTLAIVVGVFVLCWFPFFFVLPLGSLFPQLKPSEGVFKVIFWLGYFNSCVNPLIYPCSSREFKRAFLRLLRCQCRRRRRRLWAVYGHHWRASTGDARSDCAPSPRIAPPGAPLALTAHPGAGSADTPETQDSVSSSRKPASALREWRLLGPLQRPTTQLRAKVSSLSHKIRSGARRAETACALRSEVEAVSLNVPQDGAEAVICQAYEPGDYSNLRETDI
T2 sequence (P43140 whole entry): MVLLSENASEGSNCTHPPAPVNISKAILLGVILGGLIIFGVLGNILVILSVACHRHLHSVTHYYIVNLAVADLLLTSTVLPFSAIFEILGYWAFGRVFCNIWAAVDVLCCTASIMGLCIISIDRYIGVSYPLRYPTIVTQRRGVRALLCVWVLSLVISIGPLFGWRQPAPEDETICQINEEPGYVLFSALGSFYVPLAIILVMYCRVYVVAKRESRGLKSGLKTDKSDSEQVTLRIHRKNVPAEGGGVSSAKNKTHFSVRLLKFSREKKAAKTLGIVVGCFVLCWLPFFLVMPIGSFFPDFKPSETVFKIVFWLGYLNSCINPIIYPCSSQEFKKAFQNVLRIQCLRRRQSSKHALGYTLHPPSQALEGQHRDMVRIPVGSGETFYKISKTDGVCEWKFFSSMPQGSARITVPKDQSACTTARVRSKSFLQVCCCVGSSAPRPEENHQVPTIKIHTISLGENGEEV
Method in brief: (§2)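 Rat cerebral cortex homogenized in ice-cold 50 mM Tris-HCl/10 mM MgCl2 (pH 7.7), centrifuged at 30000g, washed twice. About 250 μg membrane protein incubated at 25 °C for 30 min with 0.2 nM [3H]prazosin plus several competitor concentrations. Compounds first screened at 10^-6 M; dose-response curves done where displacement reached ≥55%.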

[3] = molecular target: T1, 5-hydroxytryptamine receptor 1A; assay: In vitro binding affinity against 5-hydroxytryptamine 1A receptor of rat cerebral cortex using [3H]8-OH-DPAT as radioligand.; assay type: tissue-based; method in brief: as §1
[4] = molecular target: T2, Adrenergic receptor alpha-1; assay: In vitro binding affinity against alpha-1 adrenergic receptor of rat cerebral cortex using [3H]prazosin as radioligand.; assay type: tissue-based; method in brief: as §2

SMILES | Ki [1] [µM] | Ki [2] [µM] | Ki [4] [µM] | also measured
CC(C)C(=O)Nc1cccc(N2CCN(CCCCN3C(=O)C4CCCN4C3=O)CC2)c1.Cl (stereo not drawn) | 0.102 | > 10 |  | 
COc1ccccc1N1CCN(CN2C(=O)C3CCCCN3C2=O)CC1 (stereo not drawn) |  |  |  | Ki [3]: 0.0311 µM
O=C1C2CCCCN2C(=O)N1CN1CCN(c2cccc(C(F)(F)F)c2)CC1 (stereo not drawn) |  |  | 3.296 | 
O=C1C2CCCN2C(=O)N1CN1CCN(c2ccc([N+](=O)[O-])cc2)CC1 (stereo not drawn) |  |  | 260 | Ki [3]: 6.1 µM
O=C1C2CCCN2C(=O)N1CCN1CCN(c2ccccc2)CC1 (stereo not drawn) | 7.55 |  |  | 
Nc1ccc(N2CCN(CCCCN3C(=O)C4CCCN4C3=O)CC2)cc1 (stereo not drawn) | > 10 |  |  | 
O=C1C2CCCCN2C(=O)N1CCCN1CCN(c2ccc([N+](=O)[O-])cc2)CC1 (stereo not drawn) | 30.6 | 6.652 |  | 
O=C1C2CCCCN2C(=O)N1CCN1CCN(c2cccc(C(F)(F)F)c2)CC1 (stereo not drawn) |  | 4.325 |  | 
O=C1C2CCCCN2C(=O)N1CN1CCN(c2ccccc2)CC1 (stereo not drawn) |  |  | 2.075 | 
O=C1C2CCCN2C(=O)N1CN1CCN(c2cccc(C(F)(F)F)c2)CC1 (stereo not drawn) |  |  | 3.296 | 
O=C1C2CCCN2C(=O)N1CCCN1CCN(c2ccc([N+](=O)[O-])cc2)CC1 (stereo not drawn) |  | 7.533 |  | 
O=C1C2CCCN2C(=O)N1CN1CCN(c2ccccc2)CC1 (stereo not drawn) |  |  | 2.588 | 
O=C1C2CCCCN2C(=O)N1CN1CCN(c2ccc([N+](=O)[O-])cc2)CC1 (stereo not drawn) |  |  | 260 | Ki [3]: 5.97 µM
O=C1C2CCCN2C(=O)N1CCCCN1CCN(c2ccc([N+](=O)[O-])cc2)CC1 (stereo not drawn) | 23.9 |  |  | 
O=C1C2CCCN2C(=O)N1CCN1CCN(c2cccc(C(F)(F)F)c2)CC1 (stereo not drawn) |  | 3.935 |  | 

Continued, in another order:

Ki [1] [µM] | Ki [2] [µM] | Ki [4] [µM] | SMILES | also measured
19.3 |  |  | O=C1C2CCCCN2C(=O)N1CCN1CCN(c2ccc(F)cc2)CC1 (stereo not drawn) | 
1.35 |  |  | O=C1C2CCCCN2C(=O)N1CCN1CCN(c2ccccc2)CC1 (stereo not drawn) | 
93.6 | 199 |  | O=C1C2CCCCN2C(=O)N1CCN1CCN(c2ccc([N+](=O)[O-])cc2)CC1 (stereo not drawn) | 
 |  | 1.193 | O=C1C2CCCN2C(=O)N1CN1CCN(c2ccc(F)cc2)CC1 (stereo not drawn) | 
23.9 |  |  | O=C1C2CCCN2C(=O)N1CCN1CCN(c2ccc(F)cc2)CC1 (stereo not drawn) | 
501 | 260 |  | O=C1C2CCCN2C(=O)N1CCN1CCN(c2ccc([N+](=O)[O-])cc2)CC1 (stereo not drawn) | 
1.18 |  |  | O=C1C2CCCN2C(=O)N1CCCN1CCN(c2ccc(F)cc2)CC1 (stereo not drawn) | 
